The IC90 is the concentration needed for an effect of 90%.

These results are taken from ChEMBL document CHEMBL4321880 (J Med Chem, 2020).

In one data set the target is CYP3A5 (Homo sapiens, UniProt P20815). Kind of data set: Inhibition of human recombinant CYP3A5 expressed in supersomes assessed as decrease in formation of D-luciferin using luciferin-IPA as substrate incubated for 10 mins in presence of NADPH by P450-Glo luminescence assay. The settings on record: probe luciferin-IPA.
For the next data set, the target named is Cytochrome P450 3A4 (Homo sapiens, UniProt P08684). Kind of data set: Binding affinity to His-tagged CYP3A4 (unknown origin) expressed in Escherichia coli DH5alpha assessed as formation of Soret band at 386 nm with low decrease in low-spin soret maxima at 416 nm by UV-vis spectrophotometric titration analysis. The class given is ADME. Also on record: dose or concentration left out as unconfirmed. In short, it runs like this: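 Recombinant His-tagged enzyme expressed in E. coli with groESL chaperones, purified by Ni-NTA, CM-sepharose and S-200 gel filtration (Rz ≥1.3). Ligand added stepwise until heme absorbance stopped changing. Difference spectra taken against the ligand-free spectrum. Peak-minus-trough ΔAbs (388–418 nm) plotted against ligand concentration and fitted with equation 2 for Kd.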
Cytochrome P450 3A4, sequence (P08684 whole entry): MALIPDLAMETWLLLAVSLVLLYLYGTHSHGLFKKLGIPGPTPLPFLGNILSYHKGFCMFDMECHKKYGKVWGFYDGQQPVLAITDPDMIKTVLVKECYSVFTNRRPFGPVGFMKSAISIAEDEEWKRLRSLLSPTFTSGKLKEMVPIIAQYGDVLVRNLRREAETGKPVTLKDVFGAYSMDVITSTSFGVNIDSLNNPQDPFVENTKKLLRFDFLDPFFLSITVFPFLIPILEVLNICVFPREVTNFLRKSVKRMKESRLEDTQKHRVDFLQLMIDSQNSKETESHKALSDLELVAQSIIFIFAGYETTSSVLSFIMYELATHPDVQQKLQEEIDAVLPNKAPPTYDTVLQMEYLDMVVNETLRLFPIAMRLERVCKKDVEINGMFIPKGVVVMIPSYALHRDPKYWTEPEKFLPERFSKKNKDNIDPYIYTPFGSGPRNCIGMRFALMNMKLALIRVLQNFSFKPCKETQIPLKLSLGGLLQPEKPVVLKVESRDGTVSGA

A further data set concerns ASPC1. In words: Cytotoxicity against CRISPR/Cas9-mediated CYP3A5 knock-out and lentiviral pLVX-TRE3G-ZsGreen1-CYP3A5 transduced human AsPC1 cells overexpressing CYP3A5 assessed as cell growth. Format: ADME, cell-based. In short, it runs like this: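 Cells seeded at 10,000/well. Dox-inducible lines were induced with 100 ng/mL doxycycline, then treated 24 h later with compound at 16 two-fold dilutions (0.0003–10 μM) plus 5 μM midazolam, in 0.66% DMSO final, for 24 h. Phase-contrast confluence imaging followed. Values were normalized to six 0.66% DMSO replicates and fitted with a three-parameter log(inhibitor) vs response curve.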

SMILES strings stand for the structures.

CYP3A5, sequence (P20815 whole entry): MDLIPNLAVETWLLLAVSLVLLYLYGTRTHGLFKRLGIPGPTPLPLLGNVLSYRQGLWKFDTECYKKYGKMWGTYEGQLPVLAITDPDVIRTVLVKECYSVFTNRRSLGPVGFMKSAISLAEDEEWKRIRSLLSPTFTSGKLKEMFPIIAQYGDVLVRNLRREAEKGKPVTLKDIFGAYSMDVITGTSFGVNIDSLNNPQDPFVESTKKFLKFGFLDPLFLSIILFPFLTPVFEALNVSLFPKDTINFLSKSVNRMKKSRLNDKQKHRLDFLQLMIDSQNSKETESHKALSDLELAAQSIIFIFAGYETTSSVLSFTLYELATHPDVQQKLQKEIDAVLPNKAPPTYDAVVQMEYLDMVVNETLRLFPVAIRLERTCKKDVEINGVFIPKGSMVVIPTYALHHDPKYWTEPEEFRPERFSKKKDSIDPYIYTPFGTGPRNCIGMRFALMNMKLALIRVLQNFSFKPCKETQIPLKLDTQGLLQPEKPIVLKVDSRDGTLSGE

Turning to `CCC(=O)O[C@]1(C(=O)CCl)[C@@H](C)C[C@H]2[C@@H]3CCC4=CC(=O)C=C[C@]4(C)[C@@]3(F)[C@@H](O)C[C@@]21C` [CLOBETASOL PROPIONATE], the IC90 at 10 min at CYP3A5 was 1.8 µM. Besides, the Activity result at Cytochrome P450 3A4 was “Active”; in the data set on ASPC1, “Non-Toxic”.
